Here are results for six compounds from ChEMBL document CHEMBL1130173, “A model for binding of structurally diverse natural product inhibitors of protein phosphatases PP1 and PP2A” (J Med Chem, 1997).

Test [1] addresses T1, Serine-threonine protein phosphatase 2A regulatory subunit (Gallus gallus, UniProt Q8AWE3).
T1 sequence (Q8AWE3 whole entry): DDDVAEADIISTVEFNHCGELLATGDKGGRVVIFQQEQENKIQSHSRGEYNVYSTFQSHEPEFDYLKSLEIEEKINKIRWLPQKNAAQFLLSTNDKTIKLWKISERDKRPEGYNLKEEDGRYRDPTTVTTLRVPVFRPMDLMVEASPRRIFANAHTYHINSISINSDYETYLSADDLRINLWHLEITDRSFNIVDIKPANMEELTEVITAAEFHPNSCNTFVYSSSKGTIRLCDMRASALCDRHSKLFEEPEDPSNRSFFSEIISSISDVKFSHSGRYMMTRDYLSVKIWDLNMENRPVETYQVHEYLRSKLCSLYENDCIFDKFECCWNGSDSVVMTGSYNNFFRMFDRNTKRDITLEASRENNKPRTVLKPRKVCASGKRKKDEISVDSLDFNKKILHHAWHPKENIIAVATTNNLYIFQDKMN
The test is described as follows: Inhibition activity against protein phosphatase 2A (PP2A), activity taken from literature.

Test [2] deals with T1, Serine-threonine protein phosphatase 2A regulatory subunit. Kind of test: Observed inhibition activity against protein phosphatase 2A (PP2A).
The target is the same in test [3]. The test is described as follows: (§1) Observed inhibition activity of the compounds against protein phosphatases 2A (PP2A). In short, it runs like this: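 Commercial PP2A (e.g. 3 mU) in MOPS/2-mercaptoethanol/MgCl2/albumin dilution buffer. Preincubated 10 min with inhibitor at pH 8.0 Tris-HCl. Reaction started with KR-pT-IRR phosphopeptide (0.2 mM stock), 60 min at 22 °C. Released phosphate measured by malachite green at 650 nm after 20 min development; IC50 from inhibition curves.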

The target in test [4] is T2, Serine/threonine-protein phosphatase 2A 55 kDa regulatory subunit B alpha isoform (Homo sapiens, UniProt P63151).
T2 sequence (P63151 whole entry): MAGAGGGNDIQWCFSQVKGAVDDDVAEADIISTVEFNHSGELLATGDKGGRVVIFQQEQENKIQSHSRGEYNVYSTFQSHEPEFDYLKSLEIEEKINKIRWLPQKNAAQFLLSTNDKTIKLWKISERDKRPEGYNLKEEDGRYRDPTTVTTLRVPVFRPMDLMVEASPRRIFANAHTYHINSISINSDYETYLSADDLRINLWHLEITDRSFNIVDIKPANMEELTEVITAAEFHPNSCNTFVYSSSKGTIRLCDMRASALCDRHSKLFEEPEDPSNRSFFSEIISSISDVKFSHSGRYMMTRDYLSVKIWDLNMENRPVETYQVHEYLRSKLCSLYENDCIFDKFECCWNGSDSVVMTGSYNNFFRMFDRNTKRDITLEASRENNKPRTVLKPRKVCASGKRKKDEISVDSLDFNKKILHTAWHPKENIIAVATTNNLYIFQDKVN
The test is described as §1.

*1 amine or outer side, *2 acyl side, *3 side chain or, on linkers, in order; H or OH if unused. Where a SMILES comes first, the peptide text is derived from it. Bridges are numbered along the chain shown (N, C = ends). [ ]: non-standard residue; d: D form. Adda = CO[C@@H](Cc1ccccc1)[C@@H](C)/C=C(C)/C=C/[C@H](N[*:1])[C@H](C)C(=O)[*:2]; dAsp(3S-Me) = C[C@H](C(=O)[*:3])[C@@H](N[*:1])C(=O)[*:2]; d(γGlu) = O=C(O)[C@@H](CCC(=O)[*:2])N[*:1]; NMeDha = C=C(NC)C(=O)O

In general, IC50 refers to the point on the concentration scale where inhibition reaches its midpoint.

Consider `CC=C1C(=O)N[C@@H](C(=O)O)[C@H](C)C(=O)N[C@@H](CCCNC(=N)N)C(=O)N[C@@H](/C=C/C(C)=C/[C@H](C)[C@H](Cc2ccccc2)OC)[C@H](C)C(=O)N[C@@H](C(=O)O)CCC(=O)N1C`, for which the IC50 in test [1] came out at 1 nM; in test [2] it was 0.2 nM. In turn, `COC([C@H](OC(=O)C[C@@H](O)C1=C(C)C(=O)OC1=O)C(C)C)[C@H](O)CC(=O)[C@@H](C)[C@@H](O)CC[C@@H](C)[C@@H]1O[C@]2(CC[C@@H](C)[C@H](CC[C@H](C)C(C)=O)O2)CC[C@@H]1C` (single isomer, unassigned) [TAUTOMYCIN] displayed a half-inhibitory concentration (IC50) in test [3] of 10 nM.

Regarding `COC[C@@H]([C@H](O)[C@H](O)C(=O)NCC[C@H](C)c1nc(/C=C/C[C@@H]2O[C@]3(C[C@@H](O)[C@@H]2C)O[C@H]([C@H](C[C@H](O)[C@H](C)[C@H](O)[C@H](C)/C=C(C)/C(C)=C/C=C/C(C)=C\C#N)OC)[C@H](OP(=O)(O)O)C3(C)C)co1)N(C)C` [CALYCULIN A], 7.3 nM corresponded to half-maximal inhibition in test [3] (IC50). In turn, `COC[C@@H]([C@H](O)[C@H](O)C(=O)N[C@H](C)C[C@H](C)c1nc(/C=C/C[C@@H]2O[C@]3(C[C@@H](O)[C@@H]2C)O[C@H]([C@H](C[C@H](O)[C@H](C)[C@H](O)[C@H](C)/C=C(C)/C(C)=C/C=C/C(C)=C\C#N)OC)[C@H](OP(=O)(O)O)C3(C)C)co1)N(C)C` [CALYCULIN] returned an IC50 in test [3] of 9.71 nM. In test [4], `C=C1C(=O)N[C@H](C)C(=O)N[C@@H](CC(C)C)C(=O)N[C@@H](C(=O)O)[C@H](C)C(=O)N[C@@H](CCCNC(=N)N)C(=O)N[C@@H](/C=C/C(C)=C/[C@H](C)[C@H](Cc2ccccc2)OC)[C@H](C)C(=O)N[C@@H](C(=O)O)CCC(=O)N1C` [MICROCYSTIN-LR] (R[Adda][d(γGlu)][NMeDha][dA]L[dAsp(3S-Me)]-OH; lactam N-7) showed an IC50 of 0.065 nM. This counts as picomolar.

As for `C=C1[C@@H](O)[C@@H]2O[C@]3(CC[C@H](/C=C/[C@@H](C)[C@@H]4CC(C)=C[C@@]5(O[C@H](C[C@@](C)(O)C(=O)O)CC[C@H]5O)O4)O3)CC[C@H]2O[C@@H]1[C@@H](O)C[C@H](C)[C@H]1O[C@@]2(CCCCO2)CC[C@H]1C` [OKADAIC ACID], the IC50 in test [1] was 1 nM; in test [2], 0.45 nM.
